Shown are actives, neighbours in structure and some others; about 4.1% of the full set was active somewhere.
STAT1 activator: increases IFN-gamma driven STAT1 reporter signal; NIH 3T3 STAT1-luciferase reporter, luminescence; 100% = IFN-gamma alone, no compound; activation (% of control), % at 5.5 µM; 200,000 compounds, 2.6% hits; AID 932;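 active = activation above the screen-wide mean activation plus 3 SD, cut at about 130% in these data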;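 also: raw ratio to IFN-gamma control signal so 100% means no change and 0% no light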
FLuc act counter: firefly luciferase counter-screen for stimulation assays; ATPlite luciferase biochemical, luminescence, 10 min; 0 = ATP-free wells, 1 = DMSO control; activation factor at 10 µM; 200,000 tested, under 10 active; P08659;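 active = luciferase activation factor, scaled between plate controls, of at least 2 with compound at 10 µM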
Target sequence (P08659 whole entry, looked up): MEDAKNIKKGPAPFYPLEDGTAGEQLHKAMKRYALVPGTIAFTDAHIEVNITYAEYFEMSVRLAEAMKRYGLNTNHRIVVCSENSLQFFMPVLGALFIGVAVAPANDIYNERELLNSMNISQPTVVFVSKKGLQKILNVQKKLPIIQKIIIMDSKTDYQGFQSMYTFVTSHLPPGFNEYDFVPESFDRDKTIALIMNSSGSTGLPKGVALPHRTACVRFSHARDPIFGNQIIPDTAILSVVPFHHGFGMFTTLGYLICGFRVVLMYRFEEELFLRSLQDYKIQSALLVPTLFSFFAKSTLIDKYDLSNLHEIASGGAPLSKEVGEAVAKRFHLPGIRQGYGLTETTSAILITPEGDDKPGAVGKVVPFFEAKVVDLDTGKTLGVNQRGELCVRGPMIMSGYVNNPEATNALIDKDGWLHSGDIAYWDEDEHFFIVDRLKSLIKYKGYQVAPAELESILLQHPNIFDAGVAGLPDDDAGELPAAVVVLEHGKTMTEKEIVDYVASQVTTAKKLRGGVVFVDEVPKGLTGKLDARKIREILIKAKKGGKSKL
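Assay system: Luciferase/luciferin detection reagent, cell-free biochemical luciferase assay / Read-out: luciferase activation / Benchmarks: No-ATP low control, compound-free enzyme-plus-ATP high control / Medium: PBS buffer for ATP / Detection: luminescence measurement of luciferase light output / Schedule: 10 min at ambient temperature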
NF-kB neuron act: raises NF-kB expression in human neuronal cells | NF-kB reporter expression; active compounds read high | fold change at 12.5 µM | 190,000 compounds, 1.6% hits; in the data active = fold change above about 3.3
FLuc inhib CS: Photinus pyralis luciferase inhibition counter-screen; P08659; ATPLite firefly luciferase biochemical luminescence, 10 min; inhibition, % at 10 µM; 200,000 compounds, 1.5% hits; AID 1006;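 active = inhibition above about 50% when tested at 10 µM, limit read from the data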
APP 5'UTR act: activates APP 5'UTR luciferase reporter. activation, % at 2 µM. SH-SY5Y APP 5'UTR luciferase reporter, luminescence; zero percent = DMSO vehicle wells. AID 1276. 190,000 compounds, 1% hits;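 active = activation above a set limit, based on mean plus 3 SD of controls, cut at about 140% in these data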
Numbers without * were called inactive; nt = not tested or not shown.

SMILES	STAT1 activator	FLuc act counter	NF-kB neuron act	FLuc inhib CS	APP 5'UTR act
O=C(CSc1nnc(C2COc3ccccc3O2)o1)NC1CCCCC1 (stereo not drawn)	99.8	1	1.9	-3.8	17.3
CCOC(=O)N1CCC(NC(=O)c2ccc3c(c2)N(Cc2ccc(F)cc2)CCS3)CC1	101.5	1	0.86	0.2	2.0
Cc1nc2ccccc2n1CC(=O)NC(C)C1CC2CCC1C2 (stereo not drawn)	72.3	1	1.2	0.1	7.7
Brc1ccccc1-n1nnc(-c2ccnc3ccccc23)n1	98.6	1	1.39	2.8	22.3
O=C(/C=C/c1ccc2c(c1)OCO2)Nc1c(C(=O)O)[nH]c2ccccc12	92.9	0.1	1.22	91.4*	9.9
CC(Sc1cccc[n+]1[O-])C(=O)Nc1ccc([N+](=O)[O-])cc1Cl (stereo not drawn)	95.4	1	1.18	-2.5	16.2
CCOC(=O)N/N=C/c1cc(C)n(-c2ccccc2)c1C	109.9	0.6	1.4	37.9	13.0
CCc1ccc(-c2cc(-c3n[nH]c(=S)n3CC)c3ccccc3n2)cc1	121.6	0.4	1.44	63.9*	26.5
COCCSc1ccccc1C(=O)Nc1ccc2c(c1)OCCO2	103.6	1.1	1.23	-9.4	-3.7
Cc1cccc(NC(=O)c2csnn2)n1	101.5	1	13.2*	-3.1	-17.9
Nc1ccc2oc(-c3ccccc3Cl)cc(=O)c2c1O	122.4	0.8	6.53*	21.7	44.5
CCn1c(-c2ccccc2)csc1=Nc1ccc(S(=O)(=O)O)cc1	99.5	0.5	0.88	54.4*	2.4
Clc1ncccc1-c1nnn(-c2ccccc2)n1	133.5*	0.3	6.53*	70.5*	131.9
Cn1c(SCC(=O)Nc2nccs2)nnc1-c1ccco1	104.1	1.1	1.2	-5.5	5.0
CC(C)COC(=O)c1ccc(NC(=O)C2C3CCC(C3)C2C(=O)O)cc1 (stereo not drawn)	143.0*	1	0.93	0.5	64.7
O=C(N/N=C/c1ccc[nH]1)c1ccc(O)cc1	88.8	0.8	1.3	18.4	36.3
O=c1c(-c2ccccc2)n[nH]c2ccccc12	124.4	0.5	3.43*	49.6	111.6
Cn1cnc2cc(NC(=O)c3ccc(Cl)cc3)ccc21	140.4*	0.8	5.04*	19.7	89.0
Oc1ccc(-c2nnc(-c3ccc(O)cc3)nn2)cc1	95.2	0.2	6.09*	77.6*	118.7
Cc1c(=O)n(OCc2ccccc2F)c2ccccc2[n+]1[O-]	96.6	1	5.19*	-2.6	-17.9
Cc1nc2c3ccccc3nc(SCC(=O)c3ccc(Cl)cc3)n2n1	100.4	1	0.81	-3.3	-2.8
COc1cc(OC)cc(C2=NC3(CCC(C)CC3)NC2=S)c1 (stereo not drawn)	102.9	1.1	0.86	-6.1	13.2
CCOC(=O)c1cc(-c2ccc3c(c2)OCCO3)n[nH]1	102.6	0.4	4.48*	59.8*	113.0
CCOC(=O)C1=C(CSc2nc3ccccc3s2)NC(=O)NC1c1cccc([N+](=O)[O-])c1 (stereo not drawn)	96.4	1	0.94	-0.9	3.3
Cc1nn(-c2nc3ccccc3s2)c(N)c1Sc1ccc(F)cc1	138.3*	1	1.25	0.6	32.0
SMILES	STAT1 activator	FLuc act counter	NF-kB neuron act	FLuc inhib CS	APP 5'UTR act
O=C(N/N=C/c1ccc[nH]1)c1ccccc1O	93.0	0.4	1.31	61.8*	40.0
Cc1c(C(=O)N2CCC(Cc3ccccc3)CC2)cccc1[N+](=O)[O-]	88.7	1.1	0.87	-5.6	-18.8
CC(=O)Nc1ccc(NC(=O)/C=C/c2ccc3c(c2)OCO3)cc1	107.8	0.9	1.29	5.0	32.5
Oc1ccccc1-c1cc(-c2ccc3c(c2)OCCO3)n[nH]1	111.0	0.3	8.94*	65.6*	210.7*
CCc1ccc2nc3sc(C(=O)O)cc3cc2c1	117.7	0.3	1.82	67.7*	12.8
COc1ccccc1-c1ccc(Nc2cccc(C(C)=O)c2)nn1	117.3	0.9	1.11	11.5	14.2
CC(=O)N(\C=C/C=C/C=C1\Sc2ccccc2C1=O)c1ccccc1	97.4	0.9	1.17	11.1	1.5
CCOC(=O)c1c(OCC)[nH]c2c1cc(O)c1ccccc12	106.1	1.1	0.86	-7.3	-16.6
O=C(Nc1cccc(F)c1)c1ccc2c(c1)OCO2	118.4	0.7	3.5*	30.4	62.1
Cc1nc2cc(NC(=O)NCc3ccc4c(c3)OCO4)ccc2o1	91.1	1	0.85	-1.0	0.0
N/C(=N\OC(=O)Cc1cccs1)c1ccccc1	137.4*	0.8	2.3	23.6	23.6
